{
  "source": "ChEMBL document CHEMBL2069205",
  "about": "(Bioorg Med Chem Lett, 2012)",
  "key": {"[1]": {"target": "T1, Potassium voltage-gated channel subfamily KQT member 1 (Homo sapiens, UniProt P51787)", "T1 sequence (P51787 whole entry)": "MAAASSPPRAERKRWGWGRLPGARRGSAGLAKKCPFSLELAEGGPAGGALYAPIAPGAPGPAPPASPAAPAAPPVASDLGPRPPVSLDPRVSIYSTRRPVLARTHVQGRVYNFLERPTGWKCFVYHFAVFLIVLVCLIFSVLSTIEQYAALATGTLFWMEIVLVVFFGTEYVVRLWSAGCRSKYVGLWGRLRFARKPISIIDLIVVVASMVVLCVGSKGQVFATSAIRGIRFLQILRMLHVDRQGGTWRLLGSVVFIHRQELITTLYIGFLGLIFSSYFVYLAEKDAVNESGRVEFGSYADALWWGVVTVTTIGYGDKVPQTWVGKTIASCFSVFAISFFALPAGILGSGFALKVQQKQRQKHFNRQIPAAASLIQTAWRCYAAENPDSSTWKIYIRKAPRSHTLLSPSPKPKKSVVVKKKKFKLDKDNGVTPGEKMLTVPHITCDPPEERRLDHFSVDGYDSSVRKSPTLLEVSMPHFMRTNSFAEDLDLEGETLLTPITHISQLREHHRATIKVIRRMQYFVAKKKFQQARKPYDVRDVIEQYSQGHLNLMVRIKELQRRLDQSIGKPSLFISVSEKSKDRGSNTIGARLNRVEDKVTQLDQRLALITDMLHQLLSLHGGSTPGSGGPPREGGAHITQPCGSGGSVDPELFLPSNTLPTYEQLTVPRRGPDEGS", "experiment": "Activation of Kv7.1 channel expressed in CHO cells assessed as depolarization-induced […] after 3 mins by patch clamp assay", "assay_type": "cell-based", "method_in_brief": "(§1)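 CHO cells stably expressing KCNQ1 were run by perforated (amphotericin B, 50 µg/ml) population patch clamp in pH 7.4 HEPES extracellular solution. Cells were held at −80 mV and stepped to +40 mV for 2000 ms. Current at the end of the step was taken before and after 3 min of compound, as percent change. Wells needed >30 MΩ seal and 0.6–0.8 nA minimum current. EC50s came from 8-point, threefold dilutions in duplicate.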"}, "[2]": {"target": "T1, Potassium voltage-gated channel subfamily KQT member 1", "experiment": "Activation of Kv7.1 channel expressed in CHO cells assessed as depolarization-induced […] after 3 mins by patch clamp assay relative to control", "assay_type": "cell-based", "details": "0.05 h, read-out: %max; call rule not given here", "method_in_brief": "as §1"}, "[3]": {"experiment": "Intrinsic clearance in rat liver microsomes", "assay_type": "ADME, Microsome", "details": "read-out: CLH", "method_in_brief": "(§2)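 Intrinsic clearance was measured in hepatic microsomes, and the data were used to predict hepatic clearance (CL_HEP).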"}, "[4]": {"experiment": "Intrinsic clearance in human liver microsomes", "assay_type": "ADME, Microsome", "details": "read-out: CLH", "method_in_brief": "as §2"}, "[5]": {"system": "Liver microsomes", "experiment": "Drug metabolism in human liver microsomes assessed as methoxy-O-demethylation by mass spectrophotometry", "assay_type": "ADME, Microsome", "method_in_brief": "(§3)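 In vitro biotransformation in liver microsomes was examined, with primary metabolic pathways identified by mass spectrometry.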"}, "[6]": {"target": "Cannabinoid receptor 1 (Homo sapiens) (UniProt P21554)", "sequence (P21554 whole entry)": "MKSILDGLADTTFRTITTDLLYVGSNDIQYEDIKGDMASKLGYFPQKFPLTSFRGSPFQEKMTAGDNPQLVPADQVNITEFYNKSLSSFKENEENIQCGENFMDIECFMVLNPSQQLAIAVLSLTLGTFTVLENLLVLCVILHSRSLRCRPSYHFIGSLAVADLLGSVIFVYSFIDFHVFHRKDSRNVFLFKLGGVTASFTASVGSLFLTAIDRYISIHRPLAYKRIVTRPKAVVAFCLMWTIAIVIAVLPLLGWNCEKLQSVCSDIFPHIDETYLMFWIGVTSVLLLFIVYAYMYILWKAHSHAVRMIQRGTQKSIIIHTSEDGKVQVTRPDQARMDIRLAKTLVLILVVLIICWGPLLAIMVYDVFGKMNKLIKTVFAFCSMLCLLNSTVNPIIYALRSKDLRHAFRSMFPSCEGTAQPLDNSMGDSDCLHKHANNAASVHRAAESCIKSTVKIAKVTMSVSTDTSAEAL", "experiment": "Inhibition of human CB1 receptor at 10 uM", "method_in_brief": "(§4)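 The Lead Profiling binding panel (68 GPCRs, ion channels and transporters) was run at a single point, reading percent inhibition.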"}, "[7]": {"target": "T2, Potassium voltage-gated channel subfamily KQT member 4 (Homo sapiens, UniProt P56696)", "T2 sequence (P56696 whole entry)": "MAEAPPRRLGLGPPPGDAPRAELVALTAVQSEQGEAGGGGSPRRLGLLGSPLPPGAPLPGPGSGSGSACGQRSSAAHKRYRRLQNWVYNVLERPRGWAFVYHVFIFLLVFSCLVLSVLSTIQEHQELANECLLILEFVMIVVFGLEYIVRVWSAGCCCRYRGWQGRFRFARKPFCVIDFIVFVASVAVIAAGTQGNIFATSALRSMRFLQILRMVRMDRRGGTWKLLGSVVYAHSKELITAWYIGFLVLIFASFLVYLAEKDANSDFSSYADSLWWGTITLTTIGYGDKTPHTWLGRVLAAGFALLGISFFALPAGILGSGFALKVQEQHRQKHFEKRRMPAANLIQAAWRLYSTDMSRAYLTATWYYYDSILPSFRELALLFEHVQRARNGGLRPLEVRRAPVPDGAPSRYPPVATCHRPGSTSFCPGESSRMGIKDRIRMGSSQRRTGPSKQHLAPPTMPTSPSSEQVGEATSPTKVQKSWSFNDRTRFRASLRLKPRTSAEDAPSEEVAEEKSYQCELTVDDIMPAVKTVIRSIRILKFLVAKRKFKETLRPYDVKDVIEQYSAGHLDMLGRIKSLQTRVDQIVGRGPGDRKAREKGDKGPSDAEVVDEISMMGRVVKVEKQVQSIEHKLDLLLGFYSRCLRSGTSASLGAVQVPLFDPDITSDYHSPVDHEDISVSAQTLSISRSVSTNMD", "experiment": "Activation of KCNQ4 channel expressed in CHO cells assessed as depolarization-induced […] after 3 mins by patch clamp assay relative to control", "assay_type": "cell-based", "method_in_brief": "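KCNQ4-expressing CHO cells were measured on the same perforated population patch-clamp platform. Cells were held at −70 mV and depolarized to +40 mV, with step current measured at +40 mV before and after 3 min of compound. Effect was calculated as percent change from the pre-compound current in the same well. The 8-point, threefold concentration series was run in duplicate.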"}, "[8]": {"system": "Liver microsomes", "experiment": "Drug metabolism in rat liver microsomes assessed as tolyl-oxidation by mass spectrophotometry", "assay_type": "ADME, Microsome", "method_in_brief": "as §3"}, "[9]": {"target": "5-hydroxytryptamine receptor 2B (Homo sapiens) (UniProt P41595)", "sequence (P41595 whole entry)": "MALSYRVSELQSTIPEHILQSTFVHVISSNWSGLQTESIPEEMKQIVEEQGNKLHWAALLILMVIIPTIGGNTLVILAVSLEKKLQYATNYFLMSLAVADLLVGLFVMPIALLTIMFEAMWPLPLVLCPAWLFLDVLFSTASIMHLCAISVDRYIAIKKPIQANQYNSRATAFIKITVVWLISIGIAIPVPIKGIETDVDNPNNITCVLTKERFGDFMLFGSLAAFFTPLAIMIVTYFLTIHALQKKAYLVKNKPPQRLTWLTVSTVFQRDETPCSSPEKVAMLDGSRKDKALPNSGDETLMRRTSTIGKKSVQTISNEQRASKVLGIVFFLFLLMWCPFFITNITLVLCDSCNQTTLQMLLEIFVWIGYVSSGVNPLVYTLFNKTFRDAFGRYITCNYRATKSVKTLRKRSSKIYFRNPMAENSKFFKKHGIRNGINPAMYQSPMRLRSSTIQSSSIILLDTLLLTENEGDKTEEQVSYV", "experiment": "Inhibition of human 5HT2B receptor at 10 uM", "method_in_brief": "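Commercial lead-profiling binding panel of up to 68 GPCRs, ion channels and transporters; percent inhibition measured at a single concentration of 10 µM.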"}, "[10]": {"target": "Sodium-dependent dopamine transporter (Homo sapiens) (UniProt Q01959)", "sequence (Q01959 whole entry)": "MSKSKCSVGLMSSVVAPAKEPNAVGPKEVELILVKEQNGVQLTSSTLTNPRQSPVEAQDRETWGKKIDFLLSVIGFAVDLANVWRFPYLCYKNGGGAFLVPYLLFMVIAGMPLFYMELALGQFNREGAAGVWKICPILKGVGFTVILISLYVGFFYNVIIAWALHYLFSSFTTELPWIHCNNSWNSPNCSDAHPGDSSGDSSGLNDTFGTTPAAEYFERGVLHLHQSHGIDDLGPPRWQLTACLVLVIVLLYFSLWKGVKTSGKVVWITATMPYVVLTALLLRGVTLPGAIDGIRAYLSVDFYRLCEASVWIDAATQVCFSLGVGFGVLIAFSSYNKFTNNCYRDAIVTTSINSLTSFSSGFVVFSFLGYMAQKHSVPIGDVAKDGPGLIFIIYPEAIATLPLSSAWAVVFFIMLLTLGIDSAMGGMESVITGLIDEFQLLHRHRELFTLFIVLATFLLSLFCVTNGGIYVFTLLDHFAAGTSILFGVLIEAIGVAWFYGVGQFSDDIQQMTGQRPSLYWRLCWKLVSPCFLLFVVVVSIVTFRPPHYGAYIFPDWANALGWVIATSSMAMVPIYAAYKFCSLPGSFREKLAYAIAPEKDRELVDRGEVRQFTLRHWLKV", "experiment": "Inhibition of human DAT at 10 uM", "method_in_brief": "as §4"}, "[11]": {"system": "Liver microsomes", "experiment": "Drug metabolism in rat liver microsomes assessed as methoxy-O-demethylation by mass spectrophotometry", "assay_type": "ADME, Microsome", "method_in_brief": "as §3"}, "[12]": {"target": "T3, Adenosine receptor A3 (Homo sapiens) (UniProt P0DMS8)", "T3 sequence (whole entry)": "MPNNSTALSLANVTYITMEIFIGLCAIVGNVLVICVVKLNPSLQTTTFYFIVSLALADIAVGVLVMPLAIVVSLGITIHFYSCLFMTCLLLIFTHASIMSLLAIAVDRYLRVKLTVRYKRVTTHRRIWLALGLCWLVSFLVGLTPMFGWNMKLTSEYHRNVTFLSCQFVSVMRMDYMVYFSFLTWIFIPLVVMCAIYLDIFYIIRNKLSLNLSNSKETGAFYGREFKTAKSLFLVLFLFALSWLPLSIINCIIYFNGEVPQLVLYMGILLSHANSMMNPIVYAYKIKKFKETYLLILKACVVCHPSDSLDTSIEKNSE", "experiment": "Inhibition of human adenosine A3 receptor at 10 uM", "method_in_brief": "as §4"}, "[13]": {"system": "Plasma", "experiment": "Fraction unbound in rat plasma", "assay_type": "ADME, cell-free", "method_in_brief": "(§5)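 Plasma protein binding was measured by rapid equilibrium dialysis, giving the unbound fraction.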"}, "[14]": {"target": "Potassium voltage-gated channel subfamily KQT member 2 (Homo sapiens, UniProt O43526)", "sequence (O43526 whole entry)": "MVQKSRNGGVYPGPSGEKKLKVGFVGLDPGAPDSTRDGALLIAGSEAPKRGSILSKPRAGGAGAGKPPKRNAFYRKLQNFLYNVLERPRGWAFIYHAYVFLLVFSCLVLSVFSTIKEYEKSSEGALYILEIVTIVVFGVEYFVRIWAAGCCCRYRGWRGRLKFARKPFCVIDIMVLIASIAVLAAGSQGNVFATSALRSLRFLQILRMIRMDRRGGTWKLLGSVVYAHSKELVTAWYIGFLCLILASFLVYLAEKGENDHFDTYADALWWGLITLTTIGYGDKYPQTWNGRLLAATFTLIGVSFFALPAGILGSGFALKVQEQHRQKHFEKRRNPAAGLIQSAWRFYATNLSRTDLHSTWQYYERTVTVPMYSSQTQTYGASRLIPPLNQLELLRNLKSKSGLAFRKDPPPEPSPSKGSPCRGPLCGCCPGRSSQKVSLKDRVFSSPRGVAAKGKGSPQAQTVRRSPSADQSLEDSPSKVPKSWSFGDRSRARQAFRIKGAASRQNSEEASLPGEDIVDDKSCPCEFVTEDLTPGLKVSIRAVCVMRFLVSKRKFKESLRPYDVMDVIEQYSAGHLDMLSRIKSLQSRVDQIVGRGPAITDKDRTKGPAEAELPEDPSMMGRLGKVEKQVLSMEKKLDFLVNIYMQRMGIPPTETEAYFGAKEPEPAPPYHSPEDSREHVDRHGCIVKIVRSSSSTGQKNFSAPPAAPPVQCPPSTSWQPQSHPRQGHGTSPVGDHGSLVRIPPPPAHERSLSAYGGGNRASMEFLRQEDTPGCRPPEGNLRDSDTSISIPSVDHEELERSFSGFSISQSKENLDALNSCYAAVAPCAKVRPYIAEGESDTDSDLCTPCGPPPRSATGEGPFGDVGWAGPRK", "experiment": "Activation of KCNQ2 channel expressed in CHO cells assessed as depolarization-induced […] after 3 mins by patch clamp assay relative to control", "assay_type": "cell-based"}, "[15]": {"system": "Plasma", "experiment": "Fraction unbound in human plasma", "assay_type": "ADME, cell-free", "method_in_brief": "as §5"}, "[16]": {"system": "Liver microsomes", "experiment": "Drug metabolism in human liver microsomes assessed as tolyl-oxidation by mass spectrophotometry", "assay_type": "ADME, Microsome", "method_in_brief": "as §3"}},
  "data": [
    {"smiles": "COc1ccc(-c2csc(NC(=O)C3CCCCN3S(=O)(=O)c3ccccc3)n2)cc1", "note": "(racemic)", "values": [
      {"measurement": "EC50", "setting": "[1]", "value": 1690, "unit": "nM"},
      {"measurement": "Emax", "setting": "[2]", "value": 285, "unit": "%"}
    ]},
    {"smiles": "O=C(Nc1nc(-c2ccc(OC(F)(F)F)cc2)cs1)[C@H]1CCCCN1S(=O)(=O)c1ccc(OC(F)(F)F)cc1", "values": [
      {"measurement": "Activity", "setting": "[1]; human, cho, 0.05 h", "value": "Not Active"},
      {"measurement": "CLint scaled", "setting": "[3]", "value": 20.6, "unit": "mL/min/kg"},
      {"measurement": "CLint scaled", "setting": "[4]", "value": 7.9, "unit": "mL/min/kg"}
    ]},
    {"smiles": "COc1ccc(-c2csc(NC(=O)[C@H]3CCCCN3S(=O)(=O)c3ccccc3)n2)cc1", "values": [
      {"measurement": "EC50", "setting": "[1]", "value": 1470, "unit": "nM"},
      {"measurement": "Emax", "setting": "[2]", "value": 359, "unit": "%"}
    ]},
    {"smiles": "COc1ccc(-c2csc(NC(=O)[C@H]3CCCCN3S(=O)(=O)c3ccc(C)cc3)n2)cc1", "values": [
      {"measurement": "Drug metabolism", "setting": "[5]", "value": "Active"},
      {"measurement": "inhibition", "setting": "[6]", "value": 97, "unit": "%"},
      {"measurement": "EC50", "setting": "[7]", "value": "> 30000", "unit": "nM"},
      {"measurement": "Drug metabolism", "setting": "[8]", "value": "Active"},
      {"measurement": "CLint scaled", "setting": "[3]", "value": 64.7, "unit": "mL/min/kg"},
      {"measurement": "inhibition", "setting": "[9]", "value": 66, "unit": "%"},
      {"measurement": "inhibition", "setting": "[10]", "value": 54, "unit": "%"},
      {"measurement": "Drug metabolism", "setting": "[11]", "value": "Active"},
      {"measurement": "inhibition", "setting": "[12]", "value": 73, "unit": "%"},
      {"measurement": "Fu", "setting": "[13]", "value": 0.7, "unit": "%"},
      {"measurement": "EC50", "setting": "[14]", "value": "> 30000", "unit": "nM"},
      {"measurement": "CLint scaled", "setting": "[4]", "value": 18, "unit": "mL/min/kg"},
      {"measurement": "Fu", "setting": "[15]", "value": 0.6, "unit": "%"},
      {"measurement": "Drug metabolism", "setting": "[16]", "value": "Active"}
    ]},
    {"smiles": "COc1ccc(-c2csc(NC(=O)[C@H]3CCCCN3S(=O)(=O)c3ccc4c(c3)OCO4)n2)cc1", "values": [
      {"measurement": "EC50", "setting": "[1]", "value": 780, "unit": "nM"},
      {"measurement": "Emax", "setting": "[2]", "value": 178, "unit": "%"}
    ]},
    {"smiles": "COc1ccc(-c2csc(NC(=O)[C@@H]3CCCCN3S(=O)(=O)c3ccccc3)n2)cc1", "values": [
      {"measurement": "EC50", "setting": "[1]", "value": "> 30000", "unit": "nM"}
    ]}
  ]
}
